Calb biofilm kill: kills Candida albicans biofilms; C. albicans biofilm + clotrimazole, Alamar Blue; inhibition, % at 6 µM; 85,000 tested, 0.14% active; AID 834;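 active = inhibition above 20%; inactive = inhibition below 20%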;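 also: preformed 24 hr biofilms exposed to compound for 48 hr; 0% = biofilm without compound and 100% = blank killed by clotrimazole plus chlorhexidine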
AP ELISA ortho: alternative pathway complement inhibition, orthogonal assay; Human serum alternative complement pathway, LPS-coated ELISA, C3 deposition; tested in compound mixtures; inhibition, % at 5 µM; 62,000 tested, 0.08% active;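 active = inhibition above 30% in each of the two pooled mixtures holding the compound, so the lower value exceeds 30%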;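 also: 0% = serum in Mg-EGTA without compound and 100% = EDTA serum blank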
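Medium: diluted human serum in Mg2+-EGTA GVB++. Assay system: human serum complement alternative pathway, C3 deposition onto LPS. Also added: Plate-bound LPS. Technique: Anti-C3 ELISA, OD 450 nm. Measure: percent inhibition. Incubation: 1 h at 37 °C. Dosing: 5 µM each compound, pools of ten, 50 µM per pool.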
D1 allo mod: allosteric modulators of human D1 dopamine receptor; B-score at 10 µM; 58,000 tested, 5.9% active; P21728; HEK293 D1, CRE-luciferase, dopamine EC30 potentiation; actives deviate in either direction;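 active = luminescence count or its row- and column-corrected plate score outside the 99.7% band of the plate's sample wells, on either side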
DAT uptake mod: changed human dopamine transporter uptake under cocaine IC80 | Q01959 | LLC-PK1 hDAT cells, [14C]-dopamine uptake with cocaine IC80; actives deviate in either direction | B-score at 10 µM | 110,000 tested, 1.3% active;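 active = Z score or B-score, a plate-position-corrected score, falls beyond the plate's 99.7% confidence bounds, in either direction; inactive = both scores lie inside the 99.7% bounds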;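 also: scored against the spread of the other compound wells on the same plate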
Target sequence (Q01959 whole entry, looked up): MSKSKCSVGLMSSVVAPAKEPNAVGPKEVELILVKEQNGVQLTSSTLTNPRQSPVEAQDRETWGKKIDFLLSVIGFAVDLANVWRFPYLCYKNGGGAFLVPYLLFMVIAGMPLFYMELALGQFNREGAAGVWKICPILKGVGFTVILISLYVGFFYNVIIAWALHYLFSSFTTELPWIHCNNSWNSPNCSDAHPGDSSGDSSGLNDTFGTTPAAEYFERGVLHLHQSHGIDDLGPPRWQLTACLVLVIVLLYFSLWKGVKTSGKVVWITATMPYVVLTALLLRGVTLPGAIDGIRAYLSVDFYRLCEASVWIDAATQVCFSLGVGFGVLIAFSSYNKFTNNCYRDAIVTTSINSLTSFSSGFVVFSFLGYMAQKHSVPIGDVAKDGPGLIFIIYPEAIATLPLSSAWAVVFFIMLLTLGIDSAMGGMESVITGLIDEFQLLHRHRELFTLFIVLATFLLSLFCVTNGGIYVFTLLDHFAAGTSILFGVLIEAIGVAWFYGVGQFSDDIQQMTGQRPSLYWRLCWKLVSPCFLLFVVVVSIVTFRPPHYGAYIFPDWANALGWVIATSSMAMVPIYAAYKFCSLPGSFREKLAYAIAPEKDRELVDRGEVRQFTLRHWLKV
MMP-13 inhibitor: blocks human MMP13 activity; P45452; MMP-13 fTHP FRET cleavage, Mca fluorescence; inhibition, % at 4 µM; 65,000 tested, 0.07% active; AID 570;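 active = inhibition above the mean of compound-free control plate wells plus 3 SD, cut at about 14% in these data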;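 also: 0% = DMSO wells and 100% = wells with reference MMP-13 inhibitor after basal subtraction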
D1 PAM confirm: confirmation of human D1 dopamine receptor allosteric modulators. shares compounds with D1 allo mod. HEK293 D1 CRE-luciferase, dopamine EC30 potentiation; stronger effect = higher value. luminescence at 10 µM. 2,200 tested, 88% active. AID 642;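 active = luminescence in either of two replicates above the same-plate mean plus 3 SD of the low-dose dopamine control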
D1 ag no DA: D1 (human) signaling in absence of dopamine. AID 646. 1,900 tested, 0.8% active. luminescence at 10 µM. shares compounds with D1 allo mod. HEK293 D1 CRE-luciferase, luminescence, no dopamine; stronger effect = higher value; in the data active = luminescence above about 3900
Isoprot counter: isoproterenol response counter-screen activity for D1 modulators; shares compounds with D1 allo mod; HEK293 D1 CRE-luciferase, isoproterenol EC30 counter-screen; stronger effect = higher value; luminescence at 10 µM; 2,200 tested, 63% active; AID 647;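 active = luminescence in either replicate above plate mean of wells with a partly effective reference agonist dose plus 3 SD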;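 also: isoproterenol raises cAMP through native beta-adrenoceptor Gs so signal bypasses D1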
An asterisk follows results filed as active. The sample as a whole holds a higher share of hits than the screen did.

For Cc1cc(C(=O)N2CCc3ccccc32)n(-c2ccccc2)n1 the results were Calb biofilm kill 2, AP ELISA ortho 17, D1 allo mod 5.8*, DAT uptake mod 0.48, MMP-13 inhibitor -8, D1 PAM confirm 10356*, D1 ag no DA 1556 and Isoprot counter 3612*.
COC(=O)c1sc2ccccc2c1C(=O)OC was read as Calb biofilm kill 4, AP ELISA ortho 23, D1 allo mod 10*, DAT uptake mod 0.53, MMP-13 inhibitor 0, D1 PAM confirm 9140*, D1 ag no DA 1712 and Isoprot counter 2620.
`O=C(NCCCc1ccccc1)c1ccccc1O` gave Calb biofilm kill 2, AP ELISA ortho 4, D1 allo mod -0.63 and DAT uptake mod 1.1.
`Cc1cccc(C2CC(c3ccc(Cl)cc3)Nc3nc(N)nn32)c1` (stereo unspecified) gave Calb biofilm kill 8, AP ELISA ortho 0, D1 allo mod 2, DAT uptake mod 1.3 and MMP-13 inhibitor -1.
`COC(=O)CSc1nnc(-c2ccco2)n1-c1ccc(C)cc1` gave Calb biofilm kill 11, AP ELISA ortho 29, D1 allo mod 15*, DAT uptake mod 1.5, MMP-13 inhibitor 3, D1 PAM confirm 17312*, D1 ag no DA 1612 and Isoprot counter 3744*.
Screening CCN1CCC2(CC1)C(C#N)=C(N)Oc1c2sc2nc(C)cc(C)c12 returned Calb biofilm kill 8, AP ELISA ortho -13, D1 allo mod -3, DAT uptake mod 0.039 and MMP-13 inhibitor -3.
For Cn1c(=O)[nH]c(=O)c2c1nc(Br)n2CCCSc1nc2ccccc2o1 the results were Calb biofilm kill 3, AP ELISA ortho -3, D1 allo mod 6.7*, DAT uptake mod -0.74, MMP-13 inhibitor 2, D1 PAM confirm 10016*, D1 ag no DA 1580 and Isoprot counter 3492*.
Screening Fc1ccc(-c2nnc3ccc(N4CCCC4)nn23)cc1 returned Calb biofilm kill 14, AP ELISA ortho 23, D1 allo mod 8.3*, DAT uptake mod 2.1, MMP-13 inhibitor 1, D1 PAM confirm 11900*, D1 ag no DA 1896 and Isoprot counter 3108*.
COc1ccc(CNC(=O)c2cnn3c(C(F)F)cc(C)nc23)cc1OC was read as Calb biofilm kill 5, AP ELISA ortho 3, D1 allo mod 3.9*, DAT uptake mod 0.51, MMP-13 inhibitor 4, D1 PAM confirm 8268*, D1 ag no DA 1472 and Isoprot counter 4208*.
Screening CC(C)Nc1nc(SCC(=O)Nc2ccccc2)nc(N2CCOCC2)n1 returned Calb biofilm kill 9, AP ELISA ortho 8, D1 allo mod 14*, DAT uptake mod 0.012, MMP-13 inhibitor -5, D1 PAM confirm 20560*, D1 ag no DA 1624 and Isoprot counter 5156*.
For Fc1ccc(-n2nnc(-c3nccs3)n2)cc1 the results were DAT uptake mod 0.74.
Screening CCOC(=O)Cc1csc(NC(=O)c2c(-c3ccccc3)noc2C)n1 returned Calb biofilm kill 3, AP ELISA ortho 17, D1 allo mod -0.26, DAT uptake mod 0.19 and MMP-13 inhibitor 1.
For CCC(Sc1nc(=O)cc(N)n1CCc1ccccc1)C(=O)Nc1ccccc1C#N (stereo unspecified) the results were Calb biofilm kill 5, AP ELISA ortho 0, D1 allo mod 5.2*, DAT uptake mod 0.66, MMP-13 inhibitor -7, D1 PAM confirm 3424*, D1 ag no DA 1792 and Isoprot counter 2588.
For CC(C(=O)N1CCc2ccccc21)n1cccc1 (stereo unspecified) the results were Calb biofilm kill 6 and DAT uptake mod -1.2.
Cc1c2c(nc3c(C(=O)NC4CCCC4)cnn13)CCCC2 was read as Calb biofilm kill 0, AP ELISA ortho -5, D1 allo mod 5*, DAT uptake mod 0.37, MMP-13 inhibitor -60, D1 PAM confirm 11564*, D1 ag no DA 1764 and Isoprot counter 3860*.
Screening COc1ccc(N(CC(=O)O)S(=O)(=O)c2ccc(OC)c(OC)c2)cc1 returned Calb biofilm kill 4, AP ELISA ortho 13, D1 allo mod -1.2 and DAT uptake mod -0.41.
For CCN(CC)c1ccc(NC(=O)c2cc(Cl)ccc2OC)cc1 the results were Calb biofilm kill 5 and DAT uptake mod 1.1.
Screening Cc1sc2nc(C(C)C)oc(=O)c2c1C returned Calb biofilm kill 6 and DAT uptake mod -1.2.
`Cc1c(S(=O)(=O)Nc2cccc(Cl)c2)c(=O)n(C)c(=O)n1C` gave Calb biofilm kill 8, AP ELISA ortho 14, D1 allo mod 2.7*, DAT uptake mod 1.2, MMP-13 inhibitor -4, D1 PAM confirm 6100, D1 ag no DA 1648 and Isoprot counter 2828.
Screening Cn1c(SCc2ccon2)nc2ccccc2c1=O returned Calb biofilm kill 2, D1 allo mod 5.9*, DAT uptake mod -0.25, MMP-13 inhibitor -1, D1 PAM confirm 6248*, D1 ag no DA 1464 and Isoprot counter 3076.
CC1(C)Cc2c(sc3c2c(=N)n(Cc2ccco2)c(=O)n3CC(=O)Nc2cccc(Cl)c2)CO1 was read as Calb biofilm kill -1, AP ELISA ortho 15, D1 allo mod 4.4, DAT uptake mod -0.0088 and MMP-13 inhibitor 2.
Screening CC1(C)Cc2c(sc3nc(SCC(=O)O)[nH]c(=O)c23)CO1 returned Calb biofilm kill 7, AP ELISA ortho -3, D1 allo mod -0.61, DAT uptake mod 0.83 and MMP-13 inhibitor 1.
Screening C=CCNC(=O)c1onc(CSc2ccccn2)c1C(=O)NCC=C returned DAT uptake mod -0.28.
Cc1c(C(=O)NC2CCCc3ccccc32)oc2ccc(S(=O)(=O)N3CCOCC3)cc12 (stereo unspecified) was read as Calb biofilm kill 14, AP ELISA ortho 9, D1 allo mod 6*, DAT uptake mod 0.21, MMP-13 inhibitor 1, D1 PAM confirm 7816*, D1 ag no DA 1568 and Isoprot counter 4040*.
Screening Brc1ccccc1Cn1c(-c2cncs2)nc2ccccc21 returned Calb biofilm kill 8, AP ELISA ortho 12, D1 allo mod 10*, DAT uptake mod -0.19, MMP-13 inhibitor 4, D1 PAM confirm 19056*, D1 ag no DA 1708 and Isoprot counter 4180*.
Screening CCSc1nnc(-c2ccncc2)o1 returned Calb biofilm kill 5 and DAT uptake mod 0.25.
For CCO[C@H]1OC(C(=O)N2CCN(Cc3ccc4c(c3)OCO4)CC2)=C[C@@H](c2ccc(Br)cc2)[C@@H]1CCCO the results were DAT uptake mod -0.013.
For Cc1[nH]c2ccccc2c1C(=O)Cn1c(=O)oc2ccccc21 the results were DAT uptake mod 0.17.
`Fc1cccc(Cl)c1CSc1nnnn1-c1ccc2c(c1)OCO2` gave Calb biofilm kill 6, AP ELISA ortho -12, D1 allo mod 5.8*, DAT uptake mod 0.39, MMP-13 inhibitor 12, D1 PAM confirm 11540* and Isoprot counter 2836*.
